Screening results from PubChem.
PolyA inhibitor: inhibitors of polyadenylation in S. cerevisiae. S. cerevisiae SKY197-pL101 polyadenylation reporter, beta-gal luminescence; efflux-impaired pdr1/pdr3 knockout yeast; score 100 = 6 SD above DMSO. activity score, % at 12 µM. hit rate 0.02% among 300,000;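 active means lowest replicate activity score at least 50, where 100 means six control SD above control mean; inconclusive means lowest score under 50 but half or more replicates reach 50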;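 further: yeast exposed to compound for 9 h at 30 °C; higher score means more reporter readthrough which indicates perturbed polyadenylation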
NALP1 inh: NALP1 inhibition. hit rate 0.61% among 280,000. inhibition, % at 10 µM. S. cerevisiae NALP1/ASC/caspase-1 growth, X-gal OD620, 72 h; in the data active means inhibition mostly above about 24%, no sharp cut-off; inactive means mostly below about 32%
DSG3 Ab inh: blocks pemphigus antibody binding to human desmoglein-3; P32926; DSG3-coupled beads, scFv-anti-DSG3-GFP binding, flow cytometry; hits give low values; binding (percent of control), % at 10 µM; hit rate 0.48% among 310,000; AID 588358;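 active means binding more than 3 SD below its plate's average and above zero; inconclusive means below that plate limit but binding exactly zero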;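 further: hits lower antibody fragment binding to DSG3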
Arr AP2 block: inhibitors of human beta-arrestin and AP2 interaction | FITC-arrestin peptide / GST-AP2 beads, flow cytometry; AP2 beta2 appendage carries R879A mutation | inhibition, % at 10 µM | hit rate 0.31% among 340,000;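 active means inhibition above a set limit, near 3 SD of compounds lacking own fluorescence, cut at about 54% in these data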;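 further: plate controls were DMSO wells for no effect and 5 µM unlabelled arrestin peptide for full effect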
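Material – AP2 appendage R879A on GSH beads · Buffer or medium – PBS with 0.05% Tween 20 and 0.1% BSA · Probe or stimulus – fluorescein-tagged arrestin peptide at 50 nM final · Incubation – compound with beads 12 min RT, then probe 1 h RT · Detection – high-throughput flow cytometry of beads, ex 488, em 535 nm · Evaluation – percent response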
ALR H2O2 inh: blocks human ALR sulfhydryl oxidase activity; inhibition, % (concentration not given with the values); hit rate 3.8% among 290,000; purified ALR, DTT oxidation, H2O2 HRP-luminol luminescence; P55789;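 active means mean replicate inhibition above about 79%, with every replicate also reaching it, limit read from the data; inconclusive means only one of the two criteria met; inactive means mean below limit and not every replicate reaching it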
NLRP3 yeast inh: blocks the NALP3 inflammasome reconstituted in yeast; Yeast reconstituted NLRP3/ASC/caspase-1, beta-gal luminescence, 24 h; hit rate 0.39% among 330,000; inhibition, % at 10 µM;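 active means inhibition of 50% or more; inactive means inhibition below 50%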;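 further: plate controls were induced DMSO wells for no effect and uninduced yeast grown without galactose for full effect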
NALP3 yeast conf: NALP3 inhibition confirmation in yeast; shares compounds with NLRP3 yeast inh; yeast expressing human NALP3, luminescence; inhibition, % at 10 µM; hit rate 81% among 1,300; in the data active means inhibition above about 48%
Casp1 ASC ctr: active in yeast caspase-1-ASC counter-screen for NALP3 inhibitors; shares compounds with NLRP3 yeast inh; yeast expressing Caspase-1-ASC, luminescence counter screen; inhibition, % at 10 µM; hit rate 66% among 1,000; AID 488784
NALP3 retest: confirmation retest of NALP3 inhibitors in yeast; AID 488794; yeast expressing human NALP3, luminescence read-out; hit rate 53% among 1,000; shares compounds with NLRP3 yeast inh; inhibition, % at 10 µM
* marks the source's active call; other numbers are inactive results; ? = inconclusive; . = not tested or not shown. Shown are actives, neighbours in structure and some others; about 4.6% of the full set was active somewhere. Unless noted, no stated cut-off is given here; in the data, active means inhibition above about 50%; inactive means the rest.

SMILES	PolyA inhibitor	NALP1 inh	DSG3 Ab inh	Arr AP2 block	ALR H2O2 inh	NLRP3 yeast inh	NALP3 yeast conf	Casp1 ASC ctr	NALP3 retest
CCCC(=O)Nc1sc(-c2ccccc2)c(-c2ccccc2)c1C(=O)O	-9.3	.	107.5	2.6	62.4	-23.6	.	.	.
CC(=O)Oc1c(I)cc(I)cc1C(=O)Nc1ccc(Cl)cc1	-22.9	3.1	.	-11.5	24.8	59.8*	77.0*	46.8	57.6*
C/C(N)=C(/C#N)C(=O)COC(=O)c1cc2c(s1)CCCC2	9.5	5.0	101.5	-1.6	11.1	8.5	.	.	.
CC(NC(=O)c1ccccc1Br)c1ccc2c(c1)CCCC2 (stereo unspecified)	3.1	7.3	106.0	-10.8	-13.3	56.8*	70.5*	52.2*	30.8
Cc1ccc(C(=O)/C=C2/NC(=O)CS2)cc1	10.6	1.7	97.8	-0.3	.	60.9*	66.9*	52.0*	53.7*
CC(C)(Cc1nc2ccccc2[nH]1)c1nc2ccccc2[nH]1	.	.	100.2	.	.	.	.	.	.
C/C(=N\NC(=O)c1cccc(Br)c1)c1ccccn1	7.2	38.6	.	-7.6	14.9	61.4*	83.9*	84.7*	69.0*
c1ccc(C2Nc3ccccc3C3OCCCC23)cc1 (stereo unspecified)	-2.4	9.9	124.7	-4.5	99.3*	62.1*	54.0*	42.1	58.0*
O=C(NNC(=O)c1ccccc1F)c1ccc(-c2ccc(Cl)cc2)o1	16.7	.	98.7	24.8	2.3	54.3*	59.1*	8.4	49.1
CCCCNC(=O)c1ccc2c(=O)n(CCCOCC)c(=S)[nH]c2c1	1.3	4.1	88.3	4.6	-3.6	1.8	.	.	.
Cc1cc(N2CCCC2)ccc1/C=C1\NC(=S)N(C)C1=O	-51.3	2.8	157.0	-11.6	55.4	50.9*	50.0*	50.5*	46.8
Cc1ccn2c(Nc3ccccc3C)c(-c3ccccn3)nc2c1	14.5	-6.4	101.2	4.1	.	45.9	.	.	.
CC1CCN(c2ccc(-c3cccs3)nn2)CC1	32.8	8.0	94.0	-8.4	-2.4	51.7*	79.4*	.	.
COc1ccc(Cl)cc1-c1csc(N)n1	-11.2	6.8	99.6	14.2	73.1	28.2	.	.	.
CCOC(=O)Cc1cc(=O)n2[nH]c(-c3ccc(Cl)cc3)cc2n1	-8.6	1.4	99.3	-9.5	-12.3	8.3	.	.	.
Cn1cc(S(=O)(=O)Nc2ccc(F)c(Cl)c2)c(=O)n(C)c1=O	19.4	-12.9	115.1	6.8	.	2.9	.	.	.
COC(=O)c1ccccc1OCC(=O)NC1CCCCC1	13.8	23.3	106.0	-0.8	-2.8	77.4*	84.7*	88.8*	71.2*
Cc1ccc(NC(=O)Nc2cccc([N+](=O)[O-])c2)cc1F	-4.4	30.2	93.9	10.3	.	26.6	.	.	.
Cc1cccc(-c2nnc3n2N=C(c2ccccc2)CS3)c1	0.6	-3.8	101.6	2.3	2.5	1.0	.	.	.
Cc1noc(NS(=O)(=O)c2ccc(NC(=O)NC(C)(C(F)(F)F)C(F)(F)F)cc2)c1C	7.7	0.1	111.1	40.2	54.1	12.9	.	.	.
CCOC(=O)C1CCN(C(=O)COC(=O)c2cccc(NS(=O)(=O)c3ccccc3)c2)CC1	.	.	107.5	-7.8	.	.	.	.	.
Cc1c(C=O)c2ccccn2c1C(=O)c1ccccc1	-25.2	18.6	96.8	-3.7	.	55.8*	58.6*	54.9*	41.5
O=C(Nc1ccc(S(=O)(=O)Nc2ncccn2)cc1)c1cccc([N+](=O)[O-])c1	.	.	97.8	.	.	.	.	.	.
C[C@@H](C[C@@H](O)[C@H](O)C(C)(C)O)[C@@H]1CC[C@]2(C)C3=CC[C@H]4C(C)(C)C(=O)CC[C@]4(C)[C@H]3CC[C@@]12C	-1.4	43.8*	110.2	1.1	-4.5	61.9*	75.8*	.	.
O=C(NC(=S)Nc1cc([N+](=O)[O-])ccc1O)c1cccnc1	7.5	-18.6	99.6	-7.8	1.3	24.1	.	.	.
Cc1ccc(-c2nc3cc(N)ccc3o2)cc1Br	-12.5	18.8	104.5	-0.9	66.1	29.9	.	.	.
